Tests used:
[1] = molecular target: T1, Alpha-2A adrenergic receptor (Homo sapiens, UniProt P08913); test: In vitro binding affinity towards alpha-2A adrenergic receptor of human clone in radioligand binding assay
T1 sequence (P08913 whole entry): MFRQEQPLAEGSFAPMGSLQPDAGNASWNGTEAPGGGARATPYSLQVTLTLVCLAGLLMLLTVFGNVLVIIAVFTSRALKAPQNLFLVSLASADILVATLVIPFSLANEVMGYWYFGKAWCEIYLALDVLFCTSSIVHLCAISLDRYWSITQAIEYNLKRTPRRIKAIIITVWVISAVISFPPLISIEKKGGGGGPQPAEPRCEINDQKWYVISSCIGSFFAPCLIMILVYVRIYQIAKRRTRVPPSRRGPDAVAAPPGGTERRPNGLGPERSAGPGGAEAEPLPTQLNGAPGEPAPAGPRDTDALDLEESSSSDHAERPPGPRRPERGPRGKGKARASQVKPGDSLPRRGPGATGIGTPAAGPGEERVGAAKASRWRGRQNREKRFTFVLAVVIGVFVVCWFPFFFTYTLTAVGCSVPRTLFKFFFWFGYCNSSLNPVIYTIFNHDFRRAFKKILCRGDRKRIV

[2] = Relative affinities for alpha-2a and alpha-1A receptors
Rattus norvegicus = species: Rattus norvegicus; test: Relative affinities for alpha2B and alpha1A receptors
[3] = molecular target: T2, Alpha-1B adrenergic receptor (Mesocricetus auratus, UniProt P18841); test: In vitro binding affinity towards alpha-1B adrenergic receptor of hamster clone in radioligand binding assay; assay type: single protein
T2 sequence (P18841 whole entry): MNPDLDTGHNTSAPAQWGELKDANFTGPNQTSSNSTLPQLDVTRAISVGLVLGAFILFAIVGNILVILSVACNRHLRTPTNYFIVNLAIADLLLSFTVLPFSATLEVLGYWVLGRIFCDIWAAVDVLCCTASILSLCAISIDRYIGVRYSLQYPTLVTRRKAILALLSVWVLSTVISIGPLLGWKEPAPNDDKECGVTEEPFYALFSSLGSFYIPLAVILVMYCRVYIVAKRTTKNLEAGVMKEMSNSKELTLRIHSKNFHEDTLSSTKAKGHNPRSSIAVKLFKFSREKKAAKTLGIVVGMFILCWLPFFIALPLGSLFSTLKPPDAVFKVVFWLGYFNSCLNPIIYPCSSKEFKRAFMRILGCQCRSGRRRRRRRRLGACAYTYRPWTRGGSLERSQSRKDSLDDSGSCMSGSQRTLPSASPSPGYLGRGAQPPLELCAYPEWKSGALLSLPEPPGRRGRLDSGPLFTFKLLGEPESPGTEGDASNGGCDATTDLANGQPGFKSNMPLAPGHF
How it was run: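 Radioligand binding at α1 subtypes: α1A from rat submaxillary gland, α1B hamster clone, α1D rat clone. Run essentially per an earlier method.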

[4] = molecular target: T3, Alpha-1B adrenergic receptor (Rattus norvegicus) (UniProt P15823); test: Functional agonism of the compounds to constrict tissue containing the alpha-1B adrenergic receptor in rat spleen; assay type: tissue-based
T3 sequence (whole entry): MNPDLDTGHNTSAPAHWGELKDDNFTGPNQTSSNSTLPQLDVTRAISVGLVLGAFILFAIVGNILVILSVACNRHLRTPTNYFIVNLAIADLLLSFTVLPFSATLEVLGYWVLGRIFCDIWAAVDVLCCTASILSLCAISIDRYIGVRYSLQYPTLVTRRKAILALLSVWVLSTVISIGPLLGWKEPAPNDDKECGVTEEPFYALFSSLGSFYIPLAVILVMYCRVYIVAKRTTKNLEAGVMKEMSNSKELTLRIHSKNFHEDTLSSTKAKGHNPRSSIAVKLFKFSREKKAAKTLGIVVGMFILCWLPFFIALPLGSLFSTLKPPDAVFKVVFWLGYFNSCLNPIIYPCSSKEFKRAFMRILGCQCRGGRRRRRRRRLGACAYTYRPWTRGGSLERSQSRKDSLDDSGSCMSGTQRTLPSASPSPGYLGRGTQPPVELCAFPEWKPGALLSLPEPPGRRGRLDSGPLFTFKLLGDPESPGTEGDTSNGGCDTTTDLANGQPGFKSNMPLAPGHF
How it was run: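 Agonist dose–response curves were run on isolated tissue: rabbit urethra for α1A, rat spleen for α1B, and rat aorta for α1D.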

[5] = molecular target: T4, Alpha-1A adrenergic receptor (Oryctolagus cuniculus) (UniProt O02824); test: Efficacy relative to phenylephrine (PE) to constrict tissue containing the alpha-1A adrenergic receptor in rabbit urethra; assay type: functional, tissue-based
T4 sequence (whole entry): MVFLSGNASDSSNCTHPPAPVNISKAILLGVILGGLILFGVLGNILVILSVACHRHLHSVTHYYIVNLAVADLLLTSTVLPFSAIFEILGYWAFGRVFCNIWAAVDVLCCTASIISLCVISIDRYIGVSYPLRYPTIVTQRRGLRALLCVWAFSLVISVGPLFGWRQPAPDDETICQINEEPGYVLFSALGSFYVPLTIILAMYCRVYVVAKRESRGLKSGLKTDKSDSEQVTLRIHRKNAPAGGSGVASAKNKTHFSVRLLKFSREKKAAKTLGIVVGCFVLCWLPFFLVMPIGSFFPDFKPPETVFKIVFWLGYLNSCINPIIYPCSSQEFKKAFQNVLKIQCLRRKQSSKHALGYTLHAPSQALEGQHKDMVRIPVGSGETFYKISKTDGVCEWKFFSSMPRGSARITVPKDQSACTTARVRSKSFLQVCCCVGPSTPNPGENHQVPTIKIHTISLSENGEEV
How it was run: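 α1-agonist dose–response curves in isolated tissue: rabbit urethra (α1A), rat spleen (α1B), rat aorta (α1D). Agonist potency and efficacy read from the concentration–response curves.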

[6] = molecular target: T5, Alpha-2B adrenergic receptor (Rattus norvegicus, UniProt P19328); test: In vitro binding affinity towards alpha-2B adrenergic receptor of rat neonatal lung in radioligand binding assay
T5 sequence (P19328 whole entry): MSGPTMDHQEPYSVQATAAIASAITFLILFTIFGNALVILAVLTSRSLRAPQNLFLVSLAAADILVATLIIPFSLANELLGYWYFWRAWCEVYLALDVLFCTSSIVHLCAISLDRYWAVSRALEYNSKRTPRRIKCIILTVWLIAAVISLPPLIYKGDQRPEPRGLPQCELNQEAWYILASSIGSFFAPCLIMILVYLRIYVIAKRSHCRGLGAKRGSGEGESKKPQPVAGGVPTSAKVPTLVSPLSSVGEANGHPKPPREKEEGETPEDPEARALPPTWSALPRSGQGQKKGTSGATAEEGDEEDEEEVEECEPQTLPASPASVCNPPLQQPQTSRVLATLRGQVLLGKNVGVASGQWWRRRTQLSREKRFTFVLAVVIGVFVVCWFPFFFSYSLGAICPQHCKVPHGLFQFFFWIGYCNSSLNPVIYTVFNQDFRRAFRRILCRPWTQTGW

| SMILES | Ki [1] [nM] | Selectivity [2] | Selectivity (Rattus norvegicus) | Ki [3] [nM] | pD2 [4] | Efficacy [5] [%] | Ki [6] [nM] |
| --- | --- | --- | --- | --- | --- | --- | --- |
| CN(c1cccc2c1CCCC2c1c[nH]cn1)S(C)(=O)=O (stereo not drawn) | 85.1 | 0.4 | 4 | > 10000 | 5.65 | 79 | 912 |
| CC(N)C(O)c1ccccc1 (stereo not drawn) [PHENYLPROPANOLAMINE] | 275 | 0.03 | 0.03 | 9550 | 3.55 | 68 | 263 |
| O=C(Nc1cccc2c1CCCC2c1c[nH]cn1)C(F)(F)F (stereo not drawn) | 309 | 2 | 4 | > 10000 | 5.47 | 118 | 661 |
| O=S(=O)(CC(F)(F)F)Nc1cccc2c1CCCC2c1c[nH]cn1 (single isomer, unassigned; (+)) | 955 | 8 | > 80 | > 10000 |  | 52 | > 10000 |
| COc1ccc(OC)c(C(O)CN)c1 (stereo not drawn) [DESGLYMIDODRINE] | 1450 | 0.7 | 0.9 |  | 4.07 | 133 | 1860 |
